HNF4A DNA FP – change in binding of human HNF4 alpha to DNA | HNF4a-FITC DNA binding, fluorescence polarization, 1 h | activity change, % at 10 µM | hit rate 0.3% among 360,000 | AID 1224865; in the data active = activity change above about 30%, passing the limit was not always enough
Rpn11 inh – blocks the human proteasome subunit Rpn11 | O00487 | human 26S proteasome, Ub4-pepOG fluorescence polarization; 20S core pre-blocked with epoxomicin | calls only at 20 µM | hit rate 0.59% among 360,000 | AID 588493;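 active = inhibition at 20 µM, scaled to each plate's controls, above about 33%, limit read from the data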
Target sequence (O00487 whole entry, looked up): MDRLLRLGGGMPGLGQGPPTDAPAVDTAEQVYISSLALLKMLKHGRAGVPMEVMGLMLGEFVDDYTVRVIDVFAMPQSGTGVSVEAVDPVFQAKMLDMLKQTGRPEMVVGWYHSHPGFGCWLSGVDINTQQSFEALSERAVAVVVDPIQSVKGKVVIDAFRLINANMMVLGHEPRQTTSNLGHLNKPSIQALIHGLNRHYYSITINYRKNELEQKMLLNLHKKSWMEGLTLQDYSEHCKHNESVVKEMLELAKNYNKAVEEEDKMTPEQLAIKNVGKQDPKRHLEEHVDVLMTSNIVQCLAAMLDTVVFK
UBC9 SUMO inh – inhibitors of human SUMOylation (UBC9); P63279; HTRF SUMOylation assay, SAE1/SAE2 + UBC9, in vitro; AID 2006; hit rate 0.36% among 290,000; inhibition, % at 35 µM; in the data active = inhibition above about 50%, passing the limit was not always enough
TPT1 inhibitor – C. albicans TPT1 enzyme inhibition; inhibition, % at 5 µM; hit rate 0.81% among 300,000; recombinant caTPT1, FP RNA substrate dephosphorylation; AID 1962;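 active = inhibition above the mean of all tested compounds plus 3 SD, set per screening campaign, cut at about 24% in these data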
CSN deneddyl inh – blocks human CSN-mediated cullin deneddylation | Purified CSN, SCF-Nedd8-OG deneddylation, fluorescence polarization | inhibition, % at 12.5 µM | hit rate 0.38% among 360,000;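 active = pattern-corrected inhibition above about 35%, with an unprinted fluorescence ratio check between 0.5 and 1.5, limit read from the data, passing the limit was not always enough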
Target sequence (Q92905 whole entry, looked up, one chain of several): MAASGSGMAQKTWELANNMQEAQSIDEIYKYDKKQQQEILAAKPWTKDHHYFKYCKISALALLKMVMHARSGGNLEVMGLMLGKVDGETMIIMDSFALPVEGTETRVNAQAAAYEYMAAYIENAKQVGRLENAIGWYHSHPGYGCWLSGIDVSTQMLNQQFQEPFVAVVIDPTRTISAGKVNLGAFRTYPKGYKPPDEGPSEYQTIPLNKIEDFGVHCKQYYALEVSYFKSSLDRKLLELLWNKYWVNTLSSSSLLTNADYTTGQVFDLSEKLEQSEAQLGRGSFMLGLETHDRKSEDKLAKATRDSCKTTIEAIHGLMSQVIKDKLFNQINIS
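Assay system: Purified human Csn5 enzyme expressed in HEK293T cells | Amount: Enzyme 0.24 nM | Measured by: Fluorescence polarization readout | Medium: Tris/NaCl/DTT buffer, pH 7.5 | Compound dosing: One concentration, 12.5 µM, 0.25% DMSO | Times: 90 min incubation of compound, enzyme and substrate at room temperature | Control set: no-enzyme wells high, enzyme-with-substrate wells low | Read-out: % inhibition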
SENP1 inh – blocks the human SENP1 SUMO protease catalytic domain; Q9P0U3; recombinant SENP1 catalytic domain, CyPet-SUMO1-YPet FRET cleavage; inhibition, % at 10 µM; hit rate 0.21% among 360,000;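 active = inhibition at least 30% at 10 µM, raw YFP signal under a set limit, fluorescence ratio 0.5 to 1.5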
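system = hSENP1 catalytic domain, recombinant | reagent = SFCypet-SUMO1-SFYpet substrate at 25 nM | doses = one dose per compound, 10 µM, 0.5% DMSO | incubation = enzyme reaction for 50 min at room temperature, dark | measured by = FRET, CFP and YFP emission | controls = no-enzyme low, enzyme-DMSO high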
TPT1 inh confirm – confirmation of Candida albicans TPT1 inhibitors | shares compounds with TPT1 inhibitor | recombinant caTPT1, fluorescence polarization, RNase T1 coupled | inhibition, % at 5 µM | hit rate 74% among 2,400 | AID 2149;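 active = inhibition above the primary screen limit, the mean inhibition of all tested compounds plus 3 SD, cut at about 25% in these data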
RNase T1 counter – RNase T1 inhibition in TPT1 counter-screen; shares compounds with TPT1 inhibitor; RNase T1 cleavage, fluorescence polarization, 1536-well; inhibition, % at 5 µM; hit rate 83% among 2,400; AID 2153;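 active = inhibition above the solvent-only control well mean plus 3 SD, limit set per screening run, cut at about 23% in these data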;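 note: inhibitors block cleavage so intact labeled substrate keeps polarization high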
Target sequence (P00651 whole entry, looked up): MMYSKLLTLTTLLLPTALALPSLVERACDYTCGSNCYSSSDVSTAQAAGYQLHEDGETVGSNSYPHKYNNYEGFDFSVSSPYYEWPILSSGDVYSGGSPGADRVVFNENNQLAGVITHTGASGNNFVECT
Rpn11 inh conf – Rpn11 inhibition confirmation, single concentration | purified human 26S proteasome, Ub4-pepOG fluorescence polarization; proteasome pretreated with epoxomicin | AID 602318 | inhibition, % at 20 µM | hit rate 29% among 1,900 | shares compounds with Rpn11 inh
MMP-2 counter-1 – blocks human MMP-2, flagging nonselective RPN11 hits. shares compounds with Rpn11 inh. inhibition, % at 20 µM. hit rate 4% among 1,900. recombinant MMP-2, FRET peptide cleavage fluorescence. AID 602330;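 note: human MMP-2 activated beforehand with APMA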
Thrombin FP – counter-screen for RPN11 inhibitors: inhibition of bovine thrombin; bovine thrombin cleavage of Ub4-pepOG, fluorescence polarization; inhibition, % at 20 µM; hit rate 13% among 1,900; shares compounds with Rpn11 inh;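 active = mean inhibition at least 40% at 20 µM, or signal 3 deviations below plate average, so some actives read negative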
SENP1 conf – SENP1 (human) inhibition, single concentration confirmation. recombinant SENP1, CyPet-SUMO1-YPet FRET cleavage. hit rate 34% among 520. AID 651678. inhibition, % at 10 µM. shares compounds with SENP1 inh; in the data active = inhibition mostly above about 35%, no sharp cut-off; inactive = mostly below about 32%
SENP1 kinetic – confirmation of human SENP1 SUMO protease inhibitors, kinetic | shares compounds with SENP1 inh | recombinant SENP1, CyPet-SUMO1-YPet FRET kinetic cleavage | inhibition, % at 10 µM | hit rate 26% among 520 | AID 651690; in the data active = inhibition mostly above about 32%, no sharp cut-off; inactive = mostly below about 29%
CSN5 deneddyl – Csn5 (human) deneddylation inhibition, single-concentration validation. Csn5 deneddylation of SCF-Nedd8OG, fluorescence polarization, 90 min. inhibition, % at 16.6 µM. hit rate 62% among 540. shares compounds with CSN deneddyl inh. AID 720654; in the data active = inhibition above about 50%
MMP-2 counter-2 – counter-screen for CSN deneddylation inhibitors: human MMP-2 inhibition | inhibition, % at 16.6 µM | recombinant MMP-2, FRET substrate fluorescence, 60 min | shares compounds with CSN deneddyl inh | AID 720655 | hit rate 33% among 540;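 active = corrected plate-normalized z-score of 5 or more, or -5 or less, or inhibition of 15% or more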
Thrombin cntr – thrombin (bovine) inhibition, counter-screen for CSN hits; shares compounds with CSN deneddyl inh; bovine thrombin cleavage of Ub4-pepOG, fluorescence polarization; inhibition, % at 16.6 µM; hit rate 49% among 540; AID 720656;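 active = inhibition at or above a set limit, with a fluorescence interference ratio between 0.5 and a set maximum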
Each line names hits and unclear results; the compound was inactive in the other large screens (follow-up assays come after a bar, where shown). Rows were chosen to be rich in hits. Some 1.8% of all compounds tested hit in one or more screens of this group. Cut-off read from the data, not from the text of the source, unless noted: active = inhibition above about 40%; inactive = the rest.

c1cc(Nc2cccc3nccnc23)c2nccnc2c1	Rpn11 inh active, TPT1 inhibitor 25, SENP1 inh 52 | TPT1 inh confirm 25 | RNase T1 counter 35 | Rpn11 inh conf inactive | MMP-2 counter-1 inactive | Thrombin FP inactive | SENP1 conf 61 | SENP1 kinetic 41
COc1ccc(/C=C2\C(=O)NC(=S)N2C(=O)c2ccc(C)cc2)cc1	Rpn11 inh active, TPT1 inhibitor 49, CSN deneddyl inh 48 | TPT1 inh confirm 66 | RNase T1 counter 78 | Rpn11 inh conf 107 | MMP-2 counter-1 inactive | Thrombin FP 56 | CSN5 deneddyl inactive | MMP-2 counter-2 inactive | Thrombin cntr 37
O=C(NN(c1ccccc1)c1ccccc1)c1ccccc1F	none
COc1ccccc1-c1ccc(/C=C2\C=CC(=O)O2)o1	TPT1 inhibitor 114, CSN deneddyl inh 77 (not shown: Rpn11 inh) | TPT1 inh confirm 117 | RNase T1 counter 113 | CSN5 deneddyl inactive | MMP-2 counter-2 inactive | Thrombin cntr 53
COc1cc(C(=O)NC(=S)Nc2ccc3ccccc3c2)cc(OC)c1OC	none (no result: UBC9 SUMO inh, TPT1 inhibitor)
CCOC(=O)C1CCCN(C2=NC(=O)/C(=C/c3ccc(N(C)C)cc3)S2)C1 (stereo not given)	TPT1 inhibitor 128, CSN deneddyl inh 114 (not shown: Rpn11 inh) | TPT1 inh confirm 130 | RNase T1 counter 126 | CSN5 deneddyl 171 | MMP-2 counter-2 inactive | Thrombin cntr inactive
COc1cccc(NC2=Nc3cccc4cccc2c34)c1	Rpn11 inh active, TPT1 inhibitor 25, SENP1 inh 81 | TPT1 inh confirm 35 | RNase T1 counter 44 | Rpn11 inh conf 44 | MMP-2 counter-1 inactive | Thrombin FP inactive | SENP1 conf 55 | SENP1 kinetic 33
CCN1C(=O)[C@H]2[C@@H](c3ccc(C)cc3)N[C@]3(CCCN(Cc4ccc(OC)cc4)C3=O)[C@H]2C1=O	none (no result: UBC9 SUMO inh, TPT1 inhibitor)
CCN(CC(=O)Nc1ccccc1C(F)(F)F)C(=O)C1CC(=O)N(Cc2ccccc2)C1 (stereo not given)	none (no result: UBC9 SUMO inh)
CCOC(=O)C1=C(O)/C(=C\c2ccc(O)c(OCC)c2)N=C1C	none
COc1ccc(C2=NN(c3nc(-c4ccccc4)c(CC(=O)O)s3)C(c3ccco3)C2)cc1 (stereo not given)	Rpn11 inh active, TPT1 inhibitor 60, CSN deneddyl inh 43 | TPT1 inh confirm 37 | RNase T1 counter 49 | Rpn11 inh conf inactive | MMP-2 counter-1 inactive | Thrombin FP inactive
Cc1cnc(NC(=O)c2ccco2)s1	none
CN(C)CCN1C(=O)C(O)=C(C(=O)c2cc3ccccc3o2)C1c1ccc(N(C)C)cc1 (stereo not given)	TPT1 inhibitor 32, SENP1 inh 31 | TPT1 inh confirm inactive | RNase T1 counter 35 | SENP1 conf inactive | SENP1 kinetic inactive
CC(C)(C)OC(=O)N/N=C/c1ccc(N2CCOCC2)s1	HNF4A DNA FP 42, TPT1 inhibitor 26, SENP1 inh 44 (not shown: Rpn11 inh) | TPT1 inh confirm 93 | RNase T1 counter 105 | SENP1 conf 64 | SENP1 kinetic 43
Cc1cccn2c(=O)c3cc(S(=O)(=O)c4ccccc4)c(=N)n(Cc4ccco4)c3nc12	none
Cc1cc(/C=C2\SC(=S)N(C)C2=O)c(C)n1-c1cccc(O)c1	HNF4A DNA FP 72, TPT1 inhibitor 78, CSN deneddyl inh 37 (not shown: Rpn11 inh) | TPT1 inh confirm 114 | RNase T1 counter 117 | CSN5 deneddyl 71 | MMP-2 counter-2 inactive | Thrombin cntr 94
O=C1Nc2ccccc2Oc2cc([N+](=O)[O-])cc(Oc3ccccc3)c21	TPT1 inhibitor 27, CSN deneddyl inh 36, SENP1 inh 59 (not shown: Rpn11 inh) | TPT1 inh confirm 46 | RNase T1 counter 59 | SENP1 conf inactive | SENP1 kinetic inactive
Cn1ccnc1SCC(=O)c1ccc(OC(F)F)cc1	none
CC(C(=O)c1ccc(Br)cc1)[n+]1cccc2ccccc21 (stereo not given)	TPT1 inhibitor 37, SENP1 inh 52 (not shown: Rpn11 inh) | TPT1 inh confirm inactive | RNase T1 counter 26 | SENP1 conf inactive | SENP1 kinetic inactive
CC(=O)N1CCN(c2ccc(NC(=O)c3ccc(OCc4ccccc4)cc3)cc2)CC1	none
COc1ccc(NC2=Nc3cccc4cccc2c34)cc1OC	TPT1 inhibitor 33, SENP1 inh 70 | TPT1 inh confirm 31 | RNase T1 counter 40 | SENP1 conf inactive | SENP1 kinetic inactive
COc1ccc(NC(=O)Nc2nnc(-c3ccncc3)s2)cc1	none
CCOC(=O)C1CCCN(C2=NC(=O)/C(=C/c3ccc(OC)cc3OC)S2)C1 (stereo not given)	none (no result: TPT1 inhibitor)
COc1cc(NC2=Nc3cccc4cccc2c34)cc(OC)c1OC	Rpn11 inh active, TPT1 inhibitor 31, SENP1 inh 68 | TPT1 inh confirm 32 | RNase T1 counter 43 | Rpn11 inh conf inactive | MMP-2 counter-1 inactive | Thrombin FP inactive | SENP1 conf 39 | SENP1 kinetic inactive
O=C(CCCN1C(=O)/C(=C\c2ccccc2)SC1=S)Nc1ccc(O)cc1C(=O)O	none
COc1ccccc1NC(=O)/C(N=Nc1ccc(C)c(S(=O)(=O)Nc2ccccc2Cl)c1)=C(\C)O	none (no result: UBC9 SUMO inh, TPT1 inhibitor)
